# Assays:
# Penicillium digitatum [1] = assay: Fungicidal activity against Penicillium digitatum infected Valenica oranges assessed as fruit weight loss at 200 mg/L treated for 1 min at 50 degC postharvest at 20 hr after fungal conidial inoculation measured after 14 days of storage at 17 degC (water Rvb = 6.18%); type: functional
# Penicillium digitatum [2] = assay: Fungicidal activity against Penicillium digitatum infected Valenica oranges assessed as fruit weight loss at 600 mg/L treated for 1 min at 20 degC postharvest at 20 hr after fungal conidial inoculation measured after 14 days of storage at 17 degC in presence of 0.5% SBC (water Rvb = 7.44%); type: functional
# Penicillium digitatum [3] = assay: Fungicidal activity against Penicillium digitatum infected Valenica oranges assessed as fruit weight loss at 400 mg/L treated for 1 min at 40 degC postharvest at 20 hr after fungal conidial inoculation measured after 7 days of storage at 17 degC in presence of 2% SBC (water Rvb = 4.70%); type: functional
# Penicillium digitatum [4] = assay: Fungicidal activity against Penicillium digitatum infected Valenica oranges assessed as fruit weight loss at 400 mg/L treated for 1 min at 40 degC postharvest at 20 hr after fungal conidial inoculation measured after 7 days of storage at 17 degC in presence of 0.5% SBC (water Rvb = 4.07%); type: functional
# Penicillium digitatum [5] = assay: (§1) Fungicidal activity against TBZ-resistant Penicillium digitatum infected Valencia oranges assessed as postharvest green mold incidence at 400 mg/L treated for 1 min at 40 degC at 20 hr after fungal conidial inoculation measured after 7 days of storage at 20 degC in presence of 0.5% SBC (water Rvb = 81.7%); type: functional
# Penicillium digitatum [6] = assay: Fungicidal activity against Penicillium digitatum infected Valenica oranges assessed as fruit weight loss at 400 mg/L treated for 1 min at 40 degC postharvest at 20 hr after fungal conidial inoculation measured after 21 days of storage at 17 degC in presence of 1% SBC (water Rvb = 12.71%); type: functional
# Penicillium digitatum [7] = assay: (§2) Fungicidal activity against TBZ-sensitive Penicillium digitatum infected Nova mandarins assessed as postharvest green mold incidence at 600 mg/L treated for 1 min at 20 degC at 20 hr after fungal conidial inoculation measured after 5 days of storage at 20 degC in presence of 2% SBC (water Rvb = 96.7%); type: functional
# Procedure, shortened: (§3)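 Fruit were surface-disinfected in 1 g/L hypochlorite for 30 s, rinsed, dried, then wounded twice equatorially (2 mm × 2 mm rod). Inoculation was a 1 min dip in P. digitatum conidia, 1 × 10^5 conidia/mL final. Fruit were held 20 h at 20 °C and 90% RH, dipped 1 min (SBC wt/vol), and air-dried. Storage was 20 °C, 90% RH. Decay incidence (% fruit with lesions) was scored at 5 d for mandarins and 7 d for oranges. Three replicates of 40 fruit were used; arcsin-transformed data were compared by LSD, p ≤ 0.05.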
# Penicillium digitatum [8] = assay: Fungicidal activity against TBZ-sensitive Penicillium digitatum infected Nova mandarins assessed as postharvest green mold incidence at 600 mg/L treated for 1 min at 20 degC at 20 hr after fungal conidial inoculation measured after 5 days of storage at 20 degC (water Rvb = 100%); type: functional; procedure, shortened: as §3
# Fruit [9] = assay: Drug residues in Citrus sinensis cvs. Valencia late (Valencia oranges) at 400 mg/L treated for 1 min at 40 degC postharvest measured after 20 days of storage at 17 degC in presence of 0.5% SBC by GC analysis; type: ADME
# Procedure, shortened: (§4)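 'Valencia' oranges were dipped 1 min in TBZ at 600 mg/L (20 °C, ±0.5, 1 or 2% wt/vol SBC), 400 mg/L (40 °C, ±SBC) or 200 mg/L (50 °C, alone), then air-dried. They were sampled at 0, 10 and 20 days at 17 °C. Peel of five fruit was frozen, and 5 g of homogenate was extracted with ethyl acetate/hexane (1/1) plus NaCl. The extract was dried under N2, taken up in acetone and analysed by GC. Results are mg/kg on a whole-fruit basis.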
# Penicillium digitatum [10] = assay: as §1, with “TBZ-sensitive” for “TBZ-resistant”, “1%” for “0.5%”, “29.2%)” for “81.7%)”; type: functional; procedure, shortened: as §3
# Penicillium digitatum [11] = assay: as §1, with “600” for “400”, “20” for “40”, “2%” for “0.5%”, “40.0%)” for “81.7%)”; type: functional
# Penicillium digitatum [12] = assay: as §2, with “TBZ-resistant” for “TBZ-sensitive”, “0.5%” for “2%”, “86.7%)” for “96.7%)”; type: functional
# Fruit [13] = assay: Drug residues in Citrus sinensis cvs. Valencia late (Valencia oranges) at 400 mg/L treated for 1 min at 40 degC postharvest measured after 10 days of storage at 17 degC in presence of 1% SBC by GC analysis; type: ADME; procedure, shortened: as §4
# Fruit [14] = assay: Drug residues in Citrus sinensis cvs. Valencia late (Valencia oranges) at 400 mg/L treated for 1 min at 40 degC postharvest measured after 10 days of storage at 17 degC by GC analysis; type: ADME; procedure, shortened: as §4
# Fruit [15] = assay: Drug residues in Citrus sinensis cvs. Valencia late (Valencia oranges) at 600 mg/L treated for 1 min at 20 degC postharvest measured after 10 days of storage at 17 degC in presence of 2% SBC by GC analysis; type: ADME; procedure, shortened: as §4
# Fruit [16] = assay: Drug residues in Citrus sinensis cvs. Valencia late (Valencia oranges) at 400 mg/L treated for 1 min at 40 degC postharvest measured immediately post-drug treatment in presence of 1% SBC by GC analysis; type: ADME; procedure, shortened: as §4
# Fruit [17] = assay: Drug residues in Citrus sinensis cvs. Valencia late (Valencia oranges) at 400 mg/L treated for 1 min at 40 degC postharvest measured immediately post-drug treatment by GC analysis; type: ADME; procedure, shortened: as §4
# Fruit [18] = assay: Drug residues in Citrus sinensis cvs. Valencia late (Valencia oranges) at 600 mg/L treated for 1 min at 20 degC postharvest measured immediately post-drug treatment in presence of 1% SBC by GC analysis; type: ADME; procedure, shortened: as §4
# Penicillium digitatum [19] = assay: as §1, with “Nova mandarins” for “Valencia oranges”, “5” for “7”, “83.3%)” for “81.7%)”; type: functional
# Penicillium digitatum [20] = assay: as §2, with “TBZ-resistant” for “TBZ-sensitive”, “1%” for “2%”, “83.3%)” for “96.7%)”; type: functional
# Cuticular wax = assay: Drug residues in Citrus sinensis cvs. Salustiana (Salustiana oranges) cuticular wax at 600 mg/L treated for 3 min at 20 degC postharvest measured after overnight incubation at 17 degC by GC analysis; type: ADME; details: 0.05 h
# Procedure, shortened: (§5)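 'Salustiana' oranges were washed with water and air-dried. They were dipped 1 or 3 min in TBZ 600 mg/L at 20 or 50 °C, or 1 min in TBZ 600 mg/L plus 2% SBC at 20 °C, then dried overnight at 17 °C in the dark. Surface residue was taken by water extraction and wax residue by chloroform extraction. Inner residue was measured in fruit after both extractions. Extracts were dried under N2, taken up in acetone and analysed by GC. Values are mg/kg on a whole-fruit basis.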
# Fruit surface = assay: Drug residues on Citrus sinensis cvs. Salustiana (Salustiana oranges) fruit surface at 600 mg/L treated for 3 min at 20 degC postharvest measured after overnight incubation at 17 degC by GC analysis; type: ADME; details: 0.05 h; procedure, shortened: as §5
# Fruit [21] = assay: Drug residues in Citrus sinensis cvs. Valencia late (Valencia oranges) at 200 mg/L treated for 1 min at 50 degC postharvest measured after 20 days of storage at 17 degC by GC analysis; type: ADME; procedure, shortened: as §4
structure (smiles),measurement,setting,value
c1ccc2[nH]c(-c3cscn3)nc2c1 [THIABENDAZOLE],Activity,Penicillium digitatum [1],5.8%
same,Activity,Penicillium digitatum [2],8.15%
same,Activity,Penicillium digitatum [3],4.55%
same,Activity,Penicillium digitatum [4],4.23%
same,Activity,Penicillium digitatum [5],14.2%
same,Activity,Penicillium digitatum [6],12.11%
same,Activity,Penicillium digitatum [7],0%
same,Activity,Penicillium digitatum [8],0%
same,Drug uptake,Fruit [9],0.79 mg/kg
same,Activity,Penicillium digitatum [10],5%
same,Activity,Penicillium digitatum [11],21.7%
same,Activity,Penicillium digitatum [12],93.3%
same,Drug uptake,Fruit [13],0.7 mg/kg
same,Drug uptake,Fruit [14],0.89 mg/kg
same,Drug uptake,Fruit [15],1.23 mg/kg
same,Drug uptake,Fruit [16],0.75 mg/kg
same,Drug uptake,Fruit [17],0.83 mg/kg
same,Drug uptake,Fruit [18],1.31 mg/kg
same,Activity,Penicillium digitatum [19],70%
same,Activity,Penicillium digitatum [20],65%
same,Drug uptake,Cuticular wax,0.11 mg/kg
same,Drug uptake,Fruit surface,0.69 mg/kg
same,Drug uptake,Fruit [21],0.38 mg/kg
